Source: ChEMBL document CHEMBL1142659, “The role of intracellularly released formaldehyde and butyric acid in the anticancer activity of acyloxyalkyl esters” (J Med Chem, 2005)

Experiments:
Assay type in all cases: functional, cell-based
MES-SA = test: Concentration required for 50% inhibition of human MES-SA cell proliferation
How it was run: (§1)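 Solid-tumour lines (HT-29, PC-3, MES-SA, and its mdr-1/P-glycoprotein-high MES-SA/Dx5 subclone) were seeded at (2.5-5) × 10^3 cells per well. They were exposed to escalating prodrug concentrations for 4 days, then harvested. Proliferation was measured by Hoechst DNA staining, and IC50 values are given in µM.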

[1] = Concentration required for 50% inhibition of human MES-DX5 cell proliferation; how it was run: as §1
HL-60 = test: Concentration required for 50% inhibition of human HL-60 cell proliferation
How it was run: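 HL-60 leukemia cells, including the multidrug-resistant HL-60/MX2 subline with altered topoisomerase II activity, were seeded at (2.5-5) × 10^3 cells per well. They were exposed to escalating prodrug concentrations for 4 days. Proliferation was read by Alamar blue, and IC50 values are given in µM.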

HT-29 = test: Concentration required for 50% inhibition of human HT-29 cell proliferation; how it was run: as §1
PC-3 = test: Concentration required for 50% inhibition of human PC-3 cell proliferation; how it was run: as §1

IC50 (HL-60): 36 µM | IC50 (HT-29): 52 µM | IC50 (PC-3): 56 µM
SMILES: CCCC(=O)OCOC(=O)C(C)(C)C [AN-9]
IC50 (MES-SA): 40 µM | IC50 [1]: 46 µM
